{"source": "ChEMBL document CHEMBL3421622", "about": "“New organochalcogen multitarget drug: synthesis and antioxidant and antitumoral activities of chalcogenozidovudine derivatives” (J Med Chem, 2015)", "key": {"Brain": {"system": "Brain", "experiment": "Antioxidant activity in Wistar rat brain assessed as inhibition of TBARS formation at 200 uM after 60 mins by spectrophotometric method relative to control", "format": "functional", "summary_of_the_method": "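Adult male Wistar rat brain (250−350 g) homogenized 1:10 w/v in 10 mM Tris-HCl pH 7.4 and spun at 2000 rpm for 10 min; low-speed supernatant (S1) used. Blank lacked Fe. TBARS read at 532 nm against MDA standard. Three experiments.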"}, "Liver [1]": {"system": "Liver", "experiment": "Toxicity in rat liver assessed as effect on cell viability at 50 to 200 uM after 2 hrs by MTT reduction assay relative to control", "summary_of_the_method": "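Liver slices from healthy adult rats preincubated 10 min in Krebs Ringer pH 7.4. Compound added to 200, 100 or 50 μM final for 2 h at 37 °C. MTT (5 mg/mL) added for 30 min at 37 °C, formazan dissolved in DMSO, absorbance read at 570 and 700 nm. Expressed as % of untreated; three experiments.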"}, "Liver [2]": {"system": "Liver", "experiment": "Toxicity in rat liver assessed as change in AST release relative to control", "format": "tissue-based"}, "5637 [3]": {"system": "5637", "experiment": "Cytotoxicity against human 5637 cells assessed as growth inhibition at 50 uM after 48 hrs by MTT assay relative to control", "format": "functional", "conditions": "Homo sapiens, 5637, 48 h; read-out: GI", "summary_of_the_method": "(§1)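 5637 cells in log phase, seeded at 2 × 10^4 per well and grown 24 h. Exposed for 24, 48 or 72 h to 200−12.5 μM in DMSO (final ≤0.25%, vehicle group included). MTT added for 3 h, formazan dissolved in DMSO, read at 492 nm. Growth inhibition = [1 − Abs treated/Abs control] × 100%. […] Three independent experiments.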"}, "5637 [4]": {"system": "5637", "experiment": "Cytotoxicity against human 5637 cells assessed as growth inhibition after 48 hrs by MTT assay", "format": "functional, cell-based", "conditions": "Homo sapiens, 5637, 48 h", "summary_of_the_method": "as §1"}, "5637 [5]": {"system": "5637", "experiment": "Induction of apoptosis in human 5637 cells assessed as early and late apoptotic cells at 100 uM after 48 hrs by annexin V-PE/7-AAD staining-based flow cytometric analysis (reference value: 7.36%)", "format": "functional"}, "5637 [6]": {"system": "5637", "experiment": "Induction of apoptosis in human 5637 cells at 50 uM after 48 hrs by annexin V-PE/7-AAD staining-based flow cytometric analysis (reference value: 7.36%)", "format": "functional"}, "5637 [7]": {"system": "5637", "experiment": "Induction of apoptosis in human 5637 cells assessed as DNA fragmentation at 50 to 100 uM after 48 hrs by TUNEL assay relative to control", "format": "functional, cell-based", "summary_of_the_method": "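5637 cells treated 48 h, then collected and fixed. TdT-mediated BrdU labelling of fragmented DNA, detected with TMR-anti-BrdU after 30 min staining in the dark at room temperature. TUNEL-positive cells counted by flow cytometry.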"}, "5637 [8]": {"system": "5637", "experiment": "Cytotoxicity against human 5637 cells assessed as dead cells at 100 uM after 48 hrs by calcein/ethidium bromide staining-based fluorescence microscopic analysis relative to control", "format": "functional, cell-based", "summary_of_the_method": "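5637 bladder carcinoma cells (DMEM, 10% FBS) seeded at 2 × 10^4 per well and grown 24 h. Exposed to 100 or 50 μM compound for 48 h. Washed, then stained with calcein (live, green) and ethidium homodimer (dead, red). Scored by multicolor fluorescence microscopy.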"}, "5637 [9]": {"system": "5637", "experiment": "Downregulation of Bcl2 mRNA expression in human 5637 cells at 100 uM after 48 hrs by real-time PCR analysis relative to control", "format": "functional, cell-based", "summary_of_the_method": "(§2)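 5637 cells seeded at 2 × 10^5 per well and grown 24 h. Treated with 50 or 100 μM for 48 h, washed in PBS, RNA extracted. Bax, Bcl-2, caspase-9 and survivin mRNA measured by real-time PCR; Bax:Bcl-2 ratio derived. Experiments in triplicate.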"}, "5637 [10]": {"system": "5637", "experiment": "Induction of apoptosis in human 5637 cells assessed as ratio of Bax mRNA to Bcl2 mRNA level at 100 uM after 48 hrs by real-time PCR analysis (reference value: 0.08 to 0.13)", "format": "functional", "summary_of_the_method": "as §2"}, "5637 [11]": {"system": "5637", "experiment": "Induction of apoptosis in human 5637 cells assessed as ratio of Bax mRNA to Bcl2 mRNA level at 50 uM after 48 hrs by real-time PCR analysis (reference value: 0.08 to 0.13)", "format": "functional", "summary_of_the_method": "as §2"}, "5637 [12]": {"system": "5637", "experiment": "Upregulation of caspase-9 mRNA expression in human 5637 cells at 100 uM after 48 hrs by real-time PCR analysis relative to control", "format": "functional, cell-based", "summary_of_the_method": "as §2"}, "5637 [13]": {"system": "5637", "experiment": "Downregulation of survivin mRNA expression in human 5637 cells at 100 uM after 48 hrs by real-time PCR analysis relative to control", "format": "functional, cell-based", "summary_of_the_method": "as §2"}, "Liver [14]": {"system": "Liver", "experiment": "Toxicity in rat liver slices assessed as change in ALT release relative to control", "conditions": "in vitro"}, "[15]": {"experiment": "Antioxidant activity assessed as thiol peroxidase-like activity assessed as time required to oxidize 50% of benzenethiol during reduction of hydrogen peroxide measured for 180 secs by UV spectroscopic analysis", "conditions": "0.05 h"}, "[16]": {"experiment": "Antioxidant activity assessed as thiol peroxidase-like activity assessed as time required to oxidize 50% of benzenethiol during reduction of hydrogen peroxide measured for 180 secs by UV spectroscopic analysis relative to control", "conditions": "0.05 h"}, "5637 [17]": {"system": "5637", "experiment": "Cytotoxicity against human 5637 cells assessed as growth inhibition at 12.5 to 200 uM after 48 hrs by MTT assay relative to control", "format": "functional", "summary_of_the_method": "as §1"}, "5637 [18]": {"system": "5637", "experiment": "Cytotoxicity against human 5637 cells assessed as growth inhibition at 100 to 200 uM after 48 hrs by MTT assay relative to control", "format": "functional", "summary_of_the_method": "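5637 bladder carcinoma cells in DMEM with 10% FBS, seeded 2 × 10^4/well, grown 24 h at 37 °C, 5% CO2. Exposed to 200–12.5 μM from DMSO stocks (final DMSO ≤0.25%, solvent control) for 48 h. MTT added for 3 h, formazan dissolved in DMSO, read at 492 nm. Growth inhibition = [1 − Abs treated/Abs control] × 100%. Three independent experiments.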"}}, "note": "Calls of active or inactive are those of the source. The calls are words filed in the database; no cut-off is given here.", "data": [{"smiles": "Cc1cn([C@H]2C[C@H](N=[N+]=[N-])[C@@H](C[Se]c3ccc(Cl)cc3)O2)c(=O)[nH]c1=O", "values": [{"measurement": "inhibition", "setting": "Brain", "result": "Active"}, {"measurement": "Activity", "setting": "Liver [1]", "result": "Non-toxic"}, {"measurement": "Activity", "setting": "Liver [2]", "result": "Non-toxic"}, {"measurement": "inhibition of growth at 50 µM", "setting": "5637 [3]", "result": 50, "unit": "%"}, {"measurement": "IC50", "setting": "5637 [4]", "result": 40.4, "unit": "µM"}, {"measurement": "Activity", "setting": "5637 [5]", "result": 92.8, "unit": "%"}, {"measurement": "Activity", "setting": "5637 [6]", "result": 71.12, "unit": "%"}, {"measurement": "Activity", "setting": "5637 [7]", "result": "Active"}, {"measurement": "Activity", "setting": "5637 [8]", "result": "Active"}, {"measurement": "Activity", "setting": "5637 [9]", "result": "Active"}, {"measurement": "Ratio", "setting": "5637 [10]", "result": 4.8}, {"measurement": "Ratio", "setting": "5637 [11]", "result": 0.9}, {"measurement": "Activity", "setting": "5637 [12]", "result": "Active"}, {"measurement": "Activity", "setting": "5637 [13]", "result": "Active"}, {"measurement": "Activity", "setting": "Liver [14]", "result": "Non-toxic"}, {"measurement": "t50", "setting": "[15]", "result": 15.2, "unit": "min"}, {"measurement": "fold change (FC)", "setting": "[16]", "result": 4}]}, {"smiles": "Cc1cn([C@H]2C[C@H](N=[N+]=[N-])[C@@H](C[Se]c3cccc4ccccc34)O2)c(=O)[nH]c1=O", "values": [{"measurement": "inhibition at 200 µM", "setting": "Brain; 1 h", "result": 80, "unit": "%"}, {"measurement": "t50", "setting": "[15]", "result": 66.3, "unit": "min"}]}, {"smiles": "Cc1ccc([Se]C[C@H]2O[C@@H](n3cc(C)c(=O)[nH]c3=O)C[C@@H]2N=[N+]=[N-])cc1", "values": [{"measurement": "inhibition", "setting": "Brain", "result": "Active"}, {"measurement": "Activity", "setting": "Liver [1]", "result": "Non-toxic"}, {"measurement": "Activity", "setting": "Liver [2]", "result": "Non-toxic"}, {"measurement": "inhibition of growth at 50 µM", "setting": "5637 [3]", "result": 50, "unit": "%"}, {"measurement": "IC50", "setting": "5637 [4]", "result": 51.6, "unit": "µM"}, {"measurement": "Activity", "setting": "5637 [5]", "result": 89.6, "unit": "%"}, {"measurement": "Activity", "setting": "5637 [7]", "result": "Active"}, {"measurement": "Activity", "setting": "5637 [9]", "result": "Active"}, {"measurement": "Ratio", "setting": "5637 [10]", "result": 19.4}, {"measurement": "Ratio", "setting": "5637 [11]", "result": 0.5}, {"measurement": "Activity", "setting": "5637 [12]", "result": "Active"}, {"measurement": "Activity", "setting": "5637 [13]", "result": "Active"}, {"measurement": "Activity", "setting": "Liver [14]", "result": "Non-toxic"}, {"measurement": "t50", "setting": "[15]", "result": 22.5, "unit": "min"}, {"measurement": "fold change (FC)", "setting": "[16]", "result": 4}]}, {"smiles": "Cc1cn([C@H]2C[C@H](N=[N+]=[N-])[C@@H](CO)O2)c(=O)[nH]c1=O", "note": "[ZIDOVUDINE]", "values": [{"measurement": "Activity", "setting": "Liver [2]", "result": "Non-toxic"}, {"measurement": "inhibition of growth at 50 µM", "setting": "5637 [3]", "result": 50, "unit": "%"}, {"measurement": "growth inhibition (GI)", "setting": "5637 [17]", "result": ">50", "unit": "%"}, {"measurement": "IC50", "setting": "5637 [4]", "result": 7, "unit": "µM"}, {"measurement": "Activity", "setting": "5637 [6]", "result": 7.74, "unit": "%"}, {"measurement": "Activity", "setting": "5637 [7]", "result": "inactive"}, {"measurement": "Activity", "setting": "5637 [8]", "result": "inactive"}, {"measurement": "Activity", "setting": "5637 [9]", "result": "Active"}, {"measurement": "Activity", "setting": "Liver [14]", "result": "Non-toxic"}, {"measurement": "t50", "setting": "[15]", "result": 66.5, "unit": "min"}]}, {"smiles": "Cc1cn([C@H]2C[C@H](N=[N+]=[N-])[C@@H](C[Se]c3ccccc3)O2)c(=O)[nH]c1=O", "values": [{"measurement": "inhibition", "setting": "Brain", "result": "Active"}, {"measurement": "Activity", "setting": "Liver [1]", "result": "Non-toxic"}, {"measurement": "Activity", "setting": "Liver [2]", "result": "Non-toxic"}, {"measurement": "growth inhibition (GI)", "setting": "5637 [18]", "result": ">50", "unit": "%"}, {"measurement": "IC50", "setting": "5637 [4]", "result": 78.9, "unit": "µM"}, {"measurement": "Activity", "setting": "5637 [5]", "result": 90.74, "unit": "%"}, {"measurement": "Activity", "setting": "5637 [7]", "result": "Active"}, {"measurement": "Activity", "setting": "5637 [9]", "result": "Active"}, {"measurement": "Ratio", "setting": "5637 [10]", "result": 10.6}, {"measurement": "Ratio", "setting": "5637 [11]", "result": 1.45}, {"measurement": "Activity", "setting": "5637 [12]", "result": "Active"}, {"measurement": "Activity", "setting": "5637 [13]", "result": "Active"}, {"measurement": "Activity", "setting": "Liver [14]", "result": "Non-toxic"}, {"measurement": "t50", "setting": "[15]", "result": 56.4, "unit": "min"}]}, {"smiles": "Cc1cc(C)c([Se]C[C@H]2O[C@@H](n3cc(C)c(=O)[nH]c3=O)C[C@@H]2N=[N+]=[N-])c(C)c1", "values": [{"measurement": "inhibition", "setting": "Brain", "result": "Active"}, {"measurement": "t50", "setting": "[15]", "result": 97.5, "unit": "min"}]}]}
